One data set relates to Escherichia coli. Put plainly: Antibacterial activity against extended spectrum beta-lactamases producing Escherichia coli clinical isolates after 18 hrs by broth microdilution method. It is filed as functional. In general terms: Broth dilution looks for growth in wells or tubes with falling amounts of substance.
The subject of another data set is Pseudomonas aeruginosa. Put plainly: Antibacterial activity against extended spectrum beta-lactamase IMP-4 producing multidrug resistant Pseudomonas aeruginosa clinical isolates after 18 hrs by broth microdilution method. The format is functional.
Another data set relates to Klebsiella pneumoniae. Put plainly: Antibacterial activity against extended spectrum beta-lactamase KPC-2 producing multidrug resistant Klebsiella pneumoniae clinical isolates after 18 hrs by broth microdilution method. The format is functional.
Data set [1] in a line: Drug degradation in human plasma at 10 uM after 4 hrs by LC-MS/MS analysis. It is filed as ADME, cell-free. Particulars: read-out: Drug degradation. Summed up: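 Human plasma containing compound (10 μM, n = 4) was incubated for 4 h at 37 °C under 5% CO2. Concentrations at T0 and at 4 h were measured by LC–MS/MS, and degradation was expressed as a percentage relative to the T0 average.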

The next data set has as its system Acinetobacter baumannii. Put plainly: Antibacterial activity against extended spectrum beta-lactamase OXA-23 producing multidrug resistant Acinetobacter baumannii clinical isolates after 18 hrs by broth microdilution method. The format is functional.
The subject of a further data set is Plasma. Put plainly: Fraction unbound in human plasma at 10 uM after 4 hrs by LC-MS/MS based rapid equilibrium dialysis method. The format is ADME, cell-free. The gist of the method: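 Human plasma spiked at 10 μM was dialysed against buffer in a rapid equilibrium dialysis device for 4 h at 37 °C under 5% CO2 (n = 4). Both sides were quantified by LC–MS/MS. Fraction unbound was taken as the buffer concentration divided by the total plasma-side concentration.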

[2] abbreviates: Klebsiella pneumoniae, 18 h, read-out: MIC.

Converted amounts (≈) assume the structure as drawn.

With `CC(C)[C@H](O/N=C(\C(=O)N[C@@H]1C(=O)N(OS(=O)(=O)O)C1(C)C)c1nsc(N)n1)c1cc(=O)c(O)cn1O`, the MIC (usually the lowest concentration that inhibits growth of the organism) in the data set with Escherichia coli lay within 0.5 to 2 µg/mL (≈ 0.89 to 3.56 µM); against Pseudomonas aeruginosa, 1 to 2 µg/mL (≈ 1.78 to 3.56 µM); in the data set on Klebsiella pneumoniae (setting [2]), 1 to 4 µg/mL (≈ 1.78 to 7.12 µM); against Acinetobacter baumannii, 1 to 4 µg/mL (≈ 1.78 to 7.12 µM). Moreover, the metabolised at 4 h, 10 µM in data set [1] came to 16%. The compound further yielded a Fu in the data set on Plasma of 27%.
`CC1(C)[C@H](NC(=O)/C(=N\OC(c2nccs2)c2cc(=O)c(O)cn2O)c2csc(N)n2)C(=O)N1OS(=O)(=O)O` (stereo partly drawn): the MIC in the data set on Pseudomonas aeruginosa is 1 to 2 µg/mL (≈ 1.66 to 3.32 µM); against Acinetobacter baumannii it was 0.5 to 2 µg/mL (≈ 0.831 to 3.32 µM).
As to `CC1(C)[C@H](NC(=O)/C(=N\OC(c2ccccc2)c2cc(=O)c(O)cn2O)c2csc(N)n2)C(=O)N1OS(=O)(=O)O` (stereo partly drawn), the MIC in the data set with Pseudomonas aeruginosa and against Acinetobacter baumannii was 0.5 to 2 µg/mL (≈ 0.841 to 3.36 µM) each time.
As to `CC(C)[C@@H](O/N=C(\C(=O)N[C@@H]1C(=O)N(OS(=O)(=O)O)C1(C)C)c1nc(N)sc1Cl)c1cc(=O)c(O)cn1O`, the MIC against Escherichia coli lay within 0.125 to 1 µg/mL (≈ 0.21 to 1.68 µM); with Pseudomonas aeruginosa, 0.5 to 4 µg/mL (≈ 0.84 to 6.72 µM); with Klebsiella pneumoniae (setting [2]), 0.5 to 2 µg/mL (≈ 0.84 to 3.36 µM); against Acinetobacter baumannii, 0.25 to 64 µg/mL (≈ 0.42 to 108 µM).
As for `COCC(O/N=C(\C(=O)N[C@@H]1C(=O)N(OS(=O)(=O)O)C1(C)C)c1csc(N)n1)c1cc(=O)c(O)cn1O` (stereo partly drawn), the minimum inhibitory concentration (MIC) fell in the range of 1 to 4 µg/mL (≈ 1.78 to 7.11 µM) in the data set on Pseudomonas aeruginosa, 0.06 to 2 µg/mL (≈ 0.107 to 3.56 µM) in the data set on Klebsiella pneumoniae (setting [2]) and 0.125 to 1 µg/mL (≈ 0.222 to 1.78 µM) with Acinetobacter baumannii. Further, the metabolised at 4 h, 10 µM in data set [1] turned out to be 57%. Also, the Fu in the data set on Plasma was 67%.
In the case of `CCC(O/N=C(\C(=O)N[C@@H]1C(=O)N(OS(=O)(=O)O)C1(C)C)c1csc(N)n1)c1cc(=O)c(O)cn1O` (stereo partly drawn), the MIC against Escherichia coli was 0.25 to 2 µg/mL (≈ 0.457 to 3.66 µM); against Pseudomonas aeruginosa it was 0.125 to 4 µg/mL (≈ 0.229 to 7.32 µM); against Klebsiella pneumoniae, over 0.03 to 64 µg/mL; against Acinetobacter baumannii, 0.25 to 2 µg/mL (≈ 0.457 to 3.66 µM). For the same compound, in data set [1], the metabolised at 4 h, 10 µM is 27%. Further, the Fu in the data set with Plasma is 35%.
`CC(C)[C@@H](O/N=C(\C(=O)N[C@@H]1C(=O)N(OS(=O)(=O)O)C1(C)C)c1csc(N)n1)c1cc(=O)c(O)cn1O`: the MIC in the data set on Escherichia coli is 0.06 to 2 µg/mL (≈ 0.107 to 3.57 µM); with Pseudomonas aeruginosa, 1 to 4 µg/mL (≈ 1.78 to 7.14 µM); in the data set with Klebsiella pneumoniae (setting [2]), 0.06 to 0.5 µg/mL (≈ 0.107 to 0.892 µM); in the data set with Acinetobacter baumannii, 0.25 to 64 µg/mL (≈ 0.446 to 114 µM).
For `CSC[C@@H](O/N=C(\C(=O)N[C@@H]1C(=O)N(OS(=O)(=O)O)C1(C)C)c1csc(N)n1)c1cc(=O)c(O)cn1O`, the MIC in the data set on Pseudomonas aeruginosa lay in the range of 1 to 8 µg/mL (≈ 1.73 to 13.8 µM); with Klebsiella pneumoniae (setting [2]), 0.125 to 0.5 µg/mL (≈ 0.216 to 0.864 µM); with Acinetobacter baumannii, 0.5 to 2 µg/mL (≈ 0.864 to 3.46 µM).
For `CNC(=O)C(O/N=C(\C(=O)N[C@@H]1C(=O)N(OS(=O)(=O)O)C1(C)C)c1csc(N)n1)c1cc(=O)c(O)cn1O` (stereo partly drawn), the MIC in the data set with Escherichia coli is 0.06 to 4 µg/mL (≈ 0.104 to 6.95 µM); against Pseudomonas aeruginosa it was 4 µg/mL (≈ 6.95 µM); with Klebsiella pneumoniae (setting [2]), 0.25 to 2 µg/mL (≈ 0.434 to 3.48 µM); with Acinetobacter baumannii it was 0.25 to 1 µg/mL (≈ 0.434 to 1.74 µM). For the same compound, the metabolised at 4 h, 10 µM in data set [1] was 36%. In addition, in the data set with Plasma, the Fu worked out at 69%.
As to `CC(O/N=C(\C(=O)N[C@@H]1C(=O)N(OS(=O)(=O)O)C1(C)C)c1nc(N)sc1Cl)c1cc(=O)c(O)cn1O` (stereo partly drawn), the MIC lay within 0.5 to 4 µg/mL (≈ 0.882 to 7.06 µM) in the data set on Pseudomonas aeruginosa, 0.06 to 1 µg/mL (≈ 0.106 to 1.76 µM) with Klebsiella pneumoniae (setting [2]) and 0.25 to 2 µg/mL (≈ 0.441 to 3.53 µM) in the data set with Acinetobacter baumannii. The metabolised at 4 h, 10 µM in data set [1] is 20%. In the data set on Plasma, this compound registered a Fu of 20%.
With `CC1(C)[C@H](NC(=O)/C(=N\OC(c2cc(=O)c(O)cn2O)C2CC2)c2csc(N)n2)C(=O)N1OS(=O)(=O)O` (stereo partly drawn), the MIC with Escherichia coli lay within 0.06 to 4 µg/mL (≈ 0.107 to 7.16 µM); against Pseudomonas aeruginosa, 0.25 to 4 µg/mL (≈ 0.448 to 7.16 µM); against Klebsiella pneumoniae, 0.06 to 64 µg/mL; with Acinetobacter baumannii, 0.5 to 2 µg/mL (≈ 0.895 to 3.58 µM). In addition, the metabolised at 4 h, 10 µM in data set [1] worked out at 24%. This compound gave a Fu in the data set on Plasma of 39%.
For `CC1(C)[C@H](NC(=O)/C(=N\OCc2ccn(O)c(=O)c2)c2csc(N)n2)C(=O)N1OS(=O)(=O)O`, the MIC in the data set with Escherichia coli was 0.25 to 4 µg/mL (≈ 0.498 to 7.96 µM); in the data set with Pseudomonas aeruginosa it was 64 µg/mL (≈ 127 µM); in the data set with Klebsiella pneumoniae (setting [2]) it was 4 to 64 µg/mL (≈ 7.96 to 127 µM); with Acinetobacter baumannii, 4 to 64 µg/mL (≈ 7.96 to 127 µM).
`CC1(C)[C@H](NC(=O)/C(=N\OC(C(=O)O)c2cc(=O)c(O)cn2O)c2csc(N)n2)C(=O)N1OS(=O)(=O)O` (stereo partly drawn): the MIC is 0.125 to 4 µg/mL (≈ 0.222 to 7.11 µM) against Escherichia coli, 1 to 4 µg/mL (≈ 1.78 to 7.11 µM) in the data set with Pseudomonas aeruginosa, 0.25 to 1 µg/mL (≈ 0.444 to 1.78 µM) with Klebsiella pneumoniae (setting [2]) and 0.5 µg/mL (≈ 0.889 µM) in the data set on Acinetobacter baumannii.
On to `CC(C)[C@H](O/N=C(\C(=O)N[C@@H]1C(=O)N(OS(=O)(=O)O)C1(C)C)c1nc(N)sc1Cl)c1cc(=O)c(O)cn1O`, for which the MIC was 0.06 to 1 µg/mL (≈ 0.101 to 1.68 µM) with Escherichia coli, 0.06 to 1 µg/mL (≈ 0.101 to 1.68 µM) against Pseudomonas aeruginosa, 0.25 to 0.5 µg/mL (≈ 0.42 to 0.84 µM) in the data set with Klebsiella pneumoniae (setting [2]) and 0.5 to 1 µg/mL (≈ 0.84 to 1.68 µM) against Acinetobacter baumannii. The metabolised at 4 h, 10 µM in data set [1] turned out to be 33%. This compound also returned a Fu in the data set on Plasma of 23%.

For the origin of these results see ChEMBL document CHEMBL4007487, “Discovery of Novel Pyridone-Conjugated Monosulfactams as Potent and Broad-Spectrum Antibiotics for Multidrug-Resistant Gram-Negative Infections” (J Med Chem, 2017).
